Assay results from different studies.
Target: Homeodomain-interacting protein kinase 1 (HIPK1, Homo sapiens, UniProt Q86Z02)

`O=C(O)c1ccc2c(c1)nc(NCCc1cccc(Cl)c1)c1ccncc12` gave a remaining activity of 20% (enzyme activity, inhibitor, radiometric; 1 µM).
With `Cc1ccc(Nc2nccc(N(C)c3ccc4c(C)n(C)nc4c3)n2)cc1S(N)(=O)=O` the inhibition was 11% (enzyme activity, inhibitor; 0.3 µM).
The inhibition of `CCCS(=O)(=O)Nc1ccc(F)c(C(=O)c2c[nH]c3ncc(-c4ccc(Cl)cc4)cc23)c1F` is reported as < 10% (enzyme activity, inhibitor; 1 µM).
The inhibition of `CN1CC(Oc2cnc(C#N)cc2-c2ccn3nc(NC(=O)C4CC4)cc3c2)C1` is reported as -3% (enzyme activity, inhibitor; 1 µM).
With `CNC(=O)c1cc(Oc2ccc(NC(=O)Nc3ccc(Cl)c(C(F)(F)F)c3)cc2)ccn1` the inhibition was 61% (enzyme activity, inhibitor; 10 µM).
With `Cn1nc(C(F)(F)F)cc1-c1cnc(N2CCc3cc(S(=O)(=O)Nc4c(F)cc(Cl)cc4F)cc(N4CCCC4=O)c32)nc1` the remaining binding was 87% (cell-free assay, competition with immobilised ligand; 1 µM).
With `Cc1ccc(NC(=O)c2ccc(C)c(C(F)(F)F)c2)cc1C#Cc1nn(C2CCC(O)CC2)c2ncnc(N)c12` (stereo not drawn) the remaining signal was 107% (cell-free assay; 10 µM).
`Cc1c[nH]c2nccc(Oc3c(F)cc(Nc4cc(Cl)nc(N)n4)cc3F)c12` gave a remaining binding of 100% (cell-free assay, competition with immobilised ligand; 0.1 µM).
With `COc1cc(/C=C/C(=O)CC(=O)/C=C/c2ccc(O)c(OC)c2)ccc1O` the activity vs control was 44% (enzyme activity, inhibitor; 1 µM).
The remaining activity of `Cc1sc(C(=O)NC2COC2)cc1-n1cc(NC(=O)Nc2c(F)cccc2Cl)cn1` is reported as 116% (enzyme activity, inhibitor; 10 µM).
The remaining activity of `O=C(O)c1ccc2c(c1)nc(Nc1ccc(F)c(Cl)c1)c1ccncc12` is reported as 8% (enzyme activity, inhibitor, radiometric; 1 µM).
With `CCC(=O)N[C@H]1CC[C@@H](C(=O)N(C)c2ccc(-c3nc4ccccc4o3)cc2)C1` the remaining binding was 80% (cell-free assay, competition with immobilised ligand; 1 µM).
`O=C(O)c1ccc2c(c1)nc(NCCc1cccc(Cl)c1)c1ncncc12` has a remaining activity of 35% (enzyme activity, inhibitor, radiometric; 1 µM).
`COc1cc2c(N3CCN(C(=O)Nc4ccc(OC(C)C)cc4)CC3)ncnc2cc1OCCCN1CCCCC1` has a remaining signal of 98.9% (cell-free assay; 0.5 µM).
`CN([C@@H]1CCc2c(CC(=O)O)c3cc(S(C)(=O)=O)ccc3n2C1)S(=O)(=O)c1ccc(F)cc1` has a remaining binding of 77% (cell-free assay, competition with immobilised ligand; 1 µM).
With `COc1cccc(Nc2nc3cc(C(=O)O)ccc3c3cnccc23)c1` the remaining activity was 11% (enzyme activity, inhibitor, radiometric; 1 µM).
For `CO[C@@H](C)c1c(Nc2ccc([C@@H](N(C)C(=O)C3CCS(=O)(=O)CC3)C(F)(F)F)cc2)cnc2cc(Cl)nn12`, the remaining binding was 56% (cell-free assay, competition with immobilised ligand; 1 µM).
`CCN(CC)CCNC(=O)c1c(C)[nH]c(/C=C2\C(=O)Nc3ccc(F)cc32)c1C` gave an inhibition of 59% (enzyme activity, inhibitor; 10 µM).
`O=C(O)c1ccc2c(c1)nc(NCc1ccccc1)c1ccncc12` has a remaining activity of 76% (enzyme activity, inhibitor, radiometric; 1 µM).
`COc1cc2ncnc(Nc3ccc(Oc4ccccc4)c(C)c3C)c2cc1OC` has an inhibition of 3% (enzyme activity, inhibitor; 1 µM).
`COCCOc1nc(-c2ccc(Cl)nc2)nc2c1CN(C(=O)c1ncn3ccccc13)CC2` gave a remaining binding of 90% (cell-free assay, competition with immobilised ligand; 0.1 µM).
`O=C(O)c1ccc2c(c1)nc(Nc1ccc(Cl)cc1)c1ccncc12` gave a remaining activity of 6% (enzyme activity, inhibitor, radiometric; 1 µM).
With `CNC(=O)c1ccc(Nc2ncc(C(F)(F)F)c(NCc3nccnc3N(C)S(C)(=O)=O)n2)cc1` the remaining binding was 27% (cell-free assay, competition with immobilised ligand; 0.1 µM).
`O=C(O)c1ccc2c(c1)nc(Nc1ccccc1)c1ncncc12` has a remaining activity of 11% (enzyme activity, inhibitor, radiometric; 1 µM).
The remaining activity of `COc1cc(Nc2cnc(C#N)c(O[C@H](C)CN(C)C)n2)ncc1-c1cnn(C)c1` is reported as 95% (enzyme activity, inhibitor, radiometric; 1 µM).
`Cc1cc(NC(=O)c2cccc3cc(-c4cccc5[nH]nc(N)c45)ccc23)ccc1F` has an activity vs control of 95% (enzyme activity, inhibitor; 0.1 µM).
With `CNC(=O)Nc1ccc2c(c1)CC[C@@]21OC(=O)N(CC(=O)N(Cc2ccc(F)cc2)[C@@H](C)C(F)(F)F)C1=O` the remaining binding was 85% (cell-free assay, competition with immobilised ligand; 1 µM).
With `FC(F)(F)Oc1cccc(-c2cnc3ccc(-c4ccncc4)nn23)c1` the activity vs control was 29% (enzyme activity, inhibitor, radiometric; 5 µM).
The remaining activity of `O=C(O)c1ccc2c(c1)nc(NCCc1cccc(F)c1)c1ccncc12` is reported as 13% (enzyme activity, inhibitor, radiometric; 1 µM).
With `N#CCCc1ccc2c(c1)-c1[nH]c3ccc([N+](=O)[O-])cc3c1CC(=O)N2` the remaining signal was 97.9% (cell-free assay; 0.5 µM).
